Laboratory results from ChEMBL document CHEMBL1149790, “Synthesis of some novel thiourea derivatives obtained from 5-[(4-aminophenoxy)methyl]-4-alkyl/aryl-2,4-dihydro-3H-1,2,4-triazole-3-thiones and evaluation as antiviral/anti-HIV and anti-tuberculosis agents” (Eur J Med Chem, 2008).
Values after ≈ are worked out from the molar mass of the structure shown. Active and inactive are the calls of the source. The rule behind the calls is not given here.

Columns and labels:
[1] = tested on: Vesicular stomatitis virus; assay: Antiviral activity against in Vesicular stomatitis virus in human HEL cells assessed as reduction of virus-induced cytopathogenicity; assay type: functional
Outline: (§1)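 Confluent cell monolayers (E6SM, HEL, HeLa or Vero, per line) inoculated with 100 CCID50 virus; 1 h adsorption, residual virus removed, then incubated with compound at 400, 200, 100 … µg/ml. Cytopathicity scored once complete in untreated virus controls; MIC = concentration inhibiting virus-induced cytopathicity.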

[2] = Cytotoxicity against human HEL cells assessed as reduction of cell growth; assay type: cell-based
Outline: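 HEL cells; CC50 = compound concentration reducing cell growth by 50%.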

[3] = tested on: Human respirovirus 3; assay: Antiviral activity against Parainfluenza 3 virus in african green monkey Vero cells assessed as reduction of virus-induced cytopathogenicity; assay type: functional; outline: as §1
[4] = Cytotoxicity against human HEL cells assessed as alteration of cell morphology; assay type: cell-based
Outline: (§2)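 Uninfected cell cultures exposed to test compounds alongside antiviral assays; minimum cytotoxic concentration (MCC) = concentration causing a microscopically detectable alteration of cell morphology.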

[5] = tested on: Vesicular stomatitis virus; assay: Antiviral activity against in Vesicular stomatitis virus in human E6SM cells assessed as reduction of virus-induced cytopathogenicity; assay type: functional; outline: as §1
[6] = tested on: Human betaherpesvirus 5; assay: Antiviral activity against human cytomegalovirus AD169 infected HEL cells assessed as reduction in virus plaque formation; assay type: functional, organism-based; conditions: Human betaherpesvirus 5, AD169, HEL
[7] = tested on: Human betaherpesvirus 5; assay: Antiviral activity against human cytomegalovirus Davis infected HEL cells assessed as reduction in virus plaque formation; assay type: functional, organism-based; conditions: Human betaherpesvirus 5, Davis
[8] = tested on: Human alphaherpesvirus 1; assay: Antiviral activity against HSV1 KOS in human E6SM cells assessed as reduction of virus-induced cytopathogenicity; assay type: functional; conditions: Human alphaherpesvirus 1, KOS; outline: as §1
[9] = tested on: Human alphaherpesvirus 3; assay: Antiviral activity against TK- VZV 07/1 infected HEL cells assessed as reduction in virus plaque formation; assay type: functional, organism-based; conditions: Human alphaherpesvirus 3, 07/1, HEL
[10] = tested on: Human immunodeficiency virus 1; assay: Antiviral activity against HIV1 3B in human MT4 cells assessed as protection against virus-induced cytopathogenicity by MTT assay; assay type: functional, organism-based; parameters: Activity: concentration or dose not given beside the values; conditions: for IC50: Human immunodeficiency virus 1, 3B, MT4
Outline: (§3)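 MT-4 cells at 6 × 10⁵ cells/ml infected with HIV-1 IIIB or HIV-2 ROD at 100–300 CCID50; compounds in serial five-fold dilutions, triplicate mock- and virus-infected wells. MTT viability read at 540 and 690 nm after 5 days, median OD of three wells; EC50 = 50% protection from viral cytopathic effect.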

[11] = tested on: Mammalian orthoreovirus 1; assay: Antiviral activity against Reo virus 1 in african green monkey Vero cells assessed as reduction of virus-induced cytopathogenicity; assay type: functional; outline: as §1
[12] = tested on: Coxsackievirus B4; assay: Antiviral activity against Coxsackie virus B4 in human HeLa cells assessed as inhibition of virus-induced cytopathogenicity; assay type: functional; conditions: Enterovirus B; outline: as §1
[13] = tested on: Human alphaherpesvirus 1; assay: Antiviral activity against thymidine kinase deficient and acyclovir resistant HSV1 KOS in human E6SM cells assessed as reduction of virus-induced cytopathogenicity; assay type: functional; conditions: Human alphaherpesvirus 1, KOS; outline: as §1
[14] = tested on: Human alphaherpesvirus 1; assay: Antiviral activity against HSV1 KOS in human HEL cells assessed as reduction of virus-induced cytopathogenicity; assay type: functional; conditions: Human alphaherpesvirus 1, KOS; outline: as §1
[15] = Cytotoxicity against human MT4 cells by MTT assay; assay type: cell-based
Outline: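 Mock-infected MT-4 cells (6 × 10⁵ cells/ml) with serial five-fold compound dilutions in triplicate; MTT reduction read at 540 and 690 nm after 5 days, median OD of three wells; CC50 = concentration reducing OD540 of mock-infected control by 50%.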

[16] = tested on: Human alphaherpesvirus 2; assay: Antiviral activity against HSV2 G in human HEL cells assessed as reduction of virus-induced cytopathogenicity; assay type: functional; conditions: Human alphaherpesvirus 2, G; outline: as §1
[17] = tested on: Human immunodeficiency virus 2; assay: Antiviral activity against HIV2 ROD in human MT4 cells assessed as protection against virus-induced cytopathogenicity by MTT assay; assay type: functional, organism-based; parameters: Activity: concentration or dose not given beside the values; conditions: for IC50: Human immunodeficiency virus 2, ROD, MT4; outline: as §3
[18] = tested on: Human alphaherpesvirus 3; assay: Antiviral activity against TK+ VZV OKA infected HEL cells assessed as reduction in virus plaque formation; assay type: functional, organism-based; conditions: Human alphaherpesvirus 3, OKA
[19] = tested on: Vesicular stomatitis virus; assay: Antiviral activity against vesicular stomatitis virus in human HeLa cells assessed as inhibition of virus-induced cytopathogenicity; assay type: functional; outline: as §1
[20] = tested on: Vero; assay: Cytotoxicity against african green monkey Vero cells; assay type: cell-based; conditions: chlorocebus sabaeus; outline: as §2
[21] = tested on: Punta Toro virus; assay: Antiviral activity against Punta Toro virus in african green monkey Vero cells assessed as reduction of virus-induced cytopathogenicity; assay type: functional; outline: as §1
[22] = tested on: Respiratory syncytial virus; assay: Antiviral activity against respiratory syncytial virus in human HeLa cells assessed as inhibition of virus-induced cytopathogenicity; assay type: functional; outline: as §1
[23] = tested on: Sindbis virus; assay: Antiviral activity against Sindbis virus in african green monkey Vero cells assessed as reduction of virus-induced cytopathogenicity; assay type: functional; outline: as §1
[24] = Cytotoxicity against human E6SM cells; assay type: cell-based; conditions: E6SM cells; outline: as §2
[25] = tested on: Mycobacterium tuberculosis; assay: Antitubercular activity against Mycobacterium tuberculosis H37Rv at 6.25 ug/ml by MABA assay; assay type: functional
[26] = tested on: Human alphaherpesvirus 2; assay: Antiviral activity against HSV2 G in human E6SM cells assessed as reduction of virus-induced cytopathogenicity; assay type: functional; conditions: Human alphaherpesvirus 2, G; outline: as §1
[27] = tested on: Human alphaherpesvirus 1; assay: Antiviral activity against thymidine kinase deficient and acyclovir resistant HSV1 KOS in human HEL cells assessed as reduction of virus-induced cytopathogenicity; assay type: functional; conditions: Human alphaherpesvirus 1, KOS; outline: as §1
[28] = tested on: Coxsackievirus B4; assay: Antiviral activity against Coxsackie virus B4 in african green monkey Vero cells assessed as reduction of virus-induced cytopathogenicity; assay type: functional; conditions: Enterovirus B; outline: as §1
[29] = Cytotoxicity against human HeLa cells; assay type: cell-based; outline: as §2

Row | SMILES | MIC [1] [µg/mL] | CC50 [2] [µg/mL] | MIC [3] [µg/mL] | MCC [4] [µg/mL] | MIC [5] [µg/mL] | EC50 [6] [µg/mL] | EC50 [7] [µg/mL] | MIC [8] [µg/mL] | EC50 [9] [µg/mL] | Activity [10] [%] | IC50 [10] [µg/mL] | MIC [11] [µg/mL] | MIC [12] [µg/mL] | MIC [13] [µg/mL] | MIC [14] [µg/mL] | CC50 [15] [µg/mL] | MIC [16] [µg/mL] | Activity [17] [%] | IC50 [17] [µg/mL] | EC50 [18] [µg/mL] | also measured
1 | CCNC(=S)Nc1ccc(OCc2n[nH]c(=S)n2CC)cc1 | > 400 | > 50 | > 80 | > 400 | > 400 | 49 (≈ 145 µM) | 55 (≈ 163 µM) | > 400 | 58 (≈ 172 µM) | 9.5 | > 88.3 | > 80 | > 80 | 240 (≈ 711 µM) | > 400 | 94.2 (≈ 279 µM) | 240 (≈ 711 µM) | 8 | > 91.1 | 64 (≈ 190 µM) | MIC [19]: > 80 µg/mL; Activity [20]: 400 µg/mL; MIC [21]: > 80 µg/mL; MIC [22]: > 80 µg/mL; MIC [23]: > 80 µg/mL; MCC [24]: > 400 µg/mL; Activity [25]: inactive; MIC [26]: 240 µg/mL (≈ 711 µM); MIC [27]: 240 µg/mL (≈ 711 µM); MIC [28]: 48 µg/mL (≈ 142 µM); MCC [29]: 400 µg/mL
2 | CCn1c(COc2ccc(N)cc2)n[nH]c1=S | > 400 | > 50 | > 16 | > 400 | > 400 | > 100 | > 100 | > 400 | > 100 | 6 | > 125 | > 16 | > 400 | 240 (≈ 959 µM) | > 400 | > 125 | 240 (≈ 959 µM) | 8 | > 125 | > 100 | MIC [19]: > 400 µg/mL; Activity [20]: 80 µg/mL; MIC [21]: > 16 µg/mL; MIC [22]: > 400 µg/mL; MIC [23]: > 16 µg/mL; MCC [24]: > 400 µg/mL; Activity [25]: inactive; MIC [26]: 240 µg/mL (≈ 959 µM); MIC [27]: 240 µg/mL (≈ 959 µM); MIC [28]: > 16 µg/mL; MCC [29]: ≥ 400 µg/mL
3 | C=CCNC(=S)Nc1ccc(OCc2n[nH]c(=S)n2CC=C)cc1 | > 400 | > 50 | > 80 | > 400 | > 400 | 100 (≈ 277 µM) | 77 (≈ 213 µM) | 240 (≈ 664 µM) | 46 (≈ 127 µM) | 3 | > 66.5 | > 80 | > 80 | 240 (≈ 664 µM) | 240 (≈ 664 µM) | 71.5 (≈ 198 µM) | 240 (≈ 664 µM) | 1 | > 69.7 | 41 (≈ 113 µM) | MIC [19]: > 80 µg/mL; Activity [20]: 400 µg/mL; MIC [21]: > 80 µg/mL; MIC [22]: > 80 µg/mL; MIC [23]: > 80 µg/mL; MCC [24]: > 400 µg/mL; inhibition at 6.25 µg/mL [25]: 59%; MIC [26]: 240 µg/mL (≈ 664 µM); MIC [27]: 240 µg/mL (≈ 664 µM); MIC [28]: 48 µg/mL (≈ 133 µM); MCC [29]: 400 µg/mL
